PubChem BioAssay AID504518 (Sanford-Burnham Center for Chemical Genomics, 2011)
Calls of active or inactive are those of the source.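 The calls were made as follows: active = mean IC50 at or below 20 µM; inactive = the rest.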

tested on: HEK-293T NF-kB-Luc, TNFa-induced, luciferase luminescence 14 h; experiment: inhibitors of TNFa-driven NF-kB luciferase in HEK-293T – cell-based, luminescence, selectivity assay for B-cell antigen receptor NF-kB inhibitors, SAR follow-up (AID 504518)
Method in brief: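 material = HEK-293-T cells carrying an NF-kB-driven luciferase reporter | amount = 6000 cells per well | buffer or medium = phenol-red-free DMEM | reagent = TNF-alpha stimulus at 0.1 ng/mL final | compound dosing = dose series, DMSO at most 1% | times = 14 h compound exposure at 37 °C, 5% CO2 | measured by = SteadyGlo luminescence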

Structure (SMILES)	IC50
CC(C)c1ccc(-c2noc(CCC(=O)NC(C)(C)C)n2)cc1	5 µM
CCNC(=O)CCc1nc(-c2ccccc2)no1	> 79 µM (inactive)
CC(C)Nc1ccc(C(CC(=O)O)NC(=O)c2ccccc2)cc1[N+](=O)[O-] (stereo not drawn)	> 79 µM (inactive)
Cc1oc(-c2ccc(C(F)(F)F)cc2)nc1CSCC(=O)NC1CC1	24.4 µM (inactive)
CCOc1ccc(-c2noc(CCC(=O)O)n2)cc1	10.6 µM
CCNC(=O)CCc1nc(-c2cccc(OC)c2)no1	> 79 µM (inactive)
Cc1oc(-c2ccc(OC(F)(F)F)cc2)nc1CSCC(=O)NC1CC1	27.9 µM (inactive)
Cc1oc(-c2ccc(OC(F)(F)F)cc2)nc1CSCC(=O)O	0.11 µM
Cc1ccc(-c2nc(CSCC(=O)NCc3ccco3)c(C)o2)cc1	33.6 µM (inactive)
CCCCc1ccc(-c2noc(CCC(=O)NC(C)CC)n2)cc1 (stereo not drawn)	0.51 µM
CCC(C)NC(=O)CCc1nc(-c2ccccc2)no1 (stereo not drawn)	> 79 µM (inactive)
CCCCOc1ccc(-c2nc(CSCC(=O)O)c(C)o2)cc1	0.04 µM
CC(C)(C)c1ccc(-c2noc(CCC(=O)NC3CCC3)n2)cc1	1.18 µM
CCNC(=O)CCc1nc(-c2ccccc2Cl)no1	> 79 µM (inactive)
CCOc1ccc(-c2nc(CSCC(=O)NCc3ccco3)c(C)o2)cc1	21.4 µM (inactive)
CCOc1cccc(-c2nc(CSCC(=O)NC3CC3)c(C)o2)c1	> 79 µM (inactive)
CCNC(=O)CCc1nc(-c2ccc(OCC)cc2)no1	> 79 µM (inactive)
CCN(CC)C(=O)CCc1nc(-c2ccc(C(C)(C)C)cc2)no1	16.8 µM
CCNC(=O)CCc1nc(-c2ccccc2C)no1	> 79 µM (inactive)
CCNC(=O)CCc1nc(-c2ccc(CC)cc2)no1	65.3 µM (inactive)
CCC(C)NC(=O)CCc1nc(-c2ccc(C(C)(C)C)cc2)no1 (stereo not drawn)	3 µM
CNC(=O)CCc1nc(-c2ccccc2)no1	> 79 µM (inactive)
CCc1ccc(-c2nc(CSCC(=O)NCc3ccco3)c(C)o2)cc1	> 79 µM (inactive)
CC(C)c1ccc(-c2noc(CCC(=O)NC3CC3)n2)cc1	3.11 µM
CCNC(=O)CCc1nc(-c2ccc(C(C)(C)C)cc2)no1	35.8 µM (inactive)
CCNC(=O)CCc1nc(-c2cccc(C)c2)no1	> 79 µM (inactive)

Structure (SMILES)	IC50
CCOc1ccccc1-c1nc(CSCC(=O)NC2CC2)c(C)o1	> 79 µM (inactive)
CCc1ccc(-c2noc(CCC(=O)NC(C)(C)C)n2)cc1	22 µM (inactive)
CCOc1ccc(-c2nc(CSCC(=O)NCC3CC3)c(C)o2)cc1	55.4 µM (inactive)
O=C(O)CCc1nc(-c2ccccc2)no1	> 79 µM (inactive)
Cc1ccc(-c2nc(CSCC(=O)NC3CC3)c(C)o2)cc1	71.1 µM (inactive)
COc1ccc(-c2nc(CSCC(=O)NCc3ccco3)c(C)o2)cc1	35.8 µM (inactive)
CCCCc1ccc(-c2noc(CCC(=O)NC(C)(C)C)n2)cc1	0.66 µM
COc1ccc(-c2nc(CSCC(=O)NC3CC3)c(C)o2)cc1	> 79 µM (inactive)
Cc1oc(-c2ccccc2)nc1CSCC(=O)NC1CC1	> 79 µM (inactive)
CCc1ccc(-c2nc(CSCC(=O)NC3CC3)c(C)o2)cc1	42.2 µM (inactive)
CCCOc1ccc(-c2nc(CSCC(=O)O)c(C)o2)cc1	0.03 µM
CCCCOc1ccc(-c2nc(CSCC(=O)NCc3ccco3)c(C)o2)cc1	13.1 µM
CCNC(=O)CCc1nc(-c2c(Cl)cccc2Cl)no1	> 79 µM (inactive)
C#CCNC(=O)CSCc1nc(-c2ccc(OCC)cc2)oc1C	> 79 µM (inactive)
CCCCOc1ccc(-c2nc(CSCC(=O)NC3CC3)c(C)o2)cc1	11.1 µM
COC(=O)CCc1nc(-c2ccc(C(C)(C)C)cc2)no1	0.22 µM
CCc1ccc(-c2noc(CCC(=O)NC3CC3)n2)cc1	21.1 µM (inactive)
O=C(CCc1nc(-c2ccccc2)no1)NC1CC1	> 79 µM (inactive)
Cc1oc(-c2ccccc2)nc1CSCC(=O)NCc1ccco1	> 79 µM (inactive)
CCNC(=O)CCc1nc(-c2ccc(C(C)C)cc2)no1	21.3 µM (inactive)
CCc1ccc(-c2nc(CSCC(=O)NC3CC3)c(-c3ccccc3)o2)cc1	> 79 µM (inactive)
CC(C)(C)NC(=O)CCc1nc(-c2ccccc2)no1	> 79 µM (inactive)
CC(C)(C)c1ccc(-c2noc(CCC(=O)O)n2)cc1	0.29 µM
COc1ccc(C(=O)Nc2ccc3[nH]c(-c4cccc(OC)c4)cc(=O)c3c2)cc1	> 79 µM (inactive)
CCCCc1ccc(-c2noc(CCC(=O)NC)n2)cc1	1.98 µM
CCOC(=O)CC(NC(=O)c1ccc(Br)cc1)c1ccc(F)c([N+](=O)[O-])c1 (stereo not drawn)	73.4 µM (inactive)

Structure (SMILES)	IC50
CCCCc1ccc(-c2noc(CCC(=O)NC3CC3)n2)cc1	0.55 µM
Cc1oc(-c2ccc(C(F)(F)F)cc2)nc1CSCC(=O)O	0.38 µM
COc1cccc(-c2cc(=O)c3cc(NC(=O)c4ccccc4)ccc3[nH]2)c1	> 79 µM (inactive)
CCOc1ccc(-c2nc(CSCC(=O)NC)c(C)o2)cc1	> 79 µM (inactive)
CCc1ccc(-c2noc(CCC(=O)NC)n2)cc1	> 79 µM (inactive)
CC(C)(C)c1ccc(-c2noc(CCC(N)=O)n2)cc1	0.78 µM
CC(C)(C)c1ccc(-c2noc(CCC(=O)NC3CC3)n2)cc1	12 µM
CCCOc1ccc(-c2nc(CSCC(=O)NC3CC3)c(C)o2)cc1	31.5 µM (inactive)
CCOc1ccc(-c2nc(CSCC(=O)N(C)C)c(C)o2)cc1	78.5 µM (inactive)
CCOc1ccc(-c2nc(CSCC(N)=O)c(C)o2)cc1	> 79 µM (inactive)
CCOc1ccc(-c2nc(CSCC(=O)N3CCOCC3)c(C)o2)cc1	64.6 µM (inactive)
CCOc1ccc(-c2nc(CSCC(=O)NC3CCC3)c(C)o2)cc1	38.7 µM (inactive)
CNC(=O)CCc1nc(-c2ccc(C(C)C)cc2)no1	56.9 µM (inactive)
CCCOc1ccc(-c2nc(CSCC(=O)NCc3ccco3)c(C)o2)cc1	9.74 µM
CN(C)C(=O)CCc1nc(-c2ccc(C(C)(C)C)cc2)no1	42.2 µM (inactive)
COc1cccc(-c2cc(=O)c3cc(NC(=O)c4ccc(N(C)C)cc4)ccc3[nH]2)c1	15.2 µM
CCC(C)NC(=O)CCc1nc(-c2ccc(C(C)C)cc2)no1 (stereo not drawn)	3.48 µM
CCc1ccc(-c2noc(CCC(=O)NC(C)CC)n2)cc1 (stereo not drawn)	14.1 µM
CCOc1ccc(-c2nc(CSCC(=O)NC(C)(C)C)c(C)o2)cc1	37.7 µM (inactive)
CCNC(=O)CCc1nc(-c2cccc(F)c2)no1	> 79 µM (inactive)
CCOc1ccccc1-c1nc(CSCC(=O)O)c(C)o1	> 79 µM (inactive)
CCOc1ccc(-c2nc(CSCC(=O)NC3CC3)c(C)o2)cc1	> 79 µM (inactive)
CCCCc1ccc(-c2noc(CCC(=O)NCC)n2)cc1	0.77 µM
CCOc1ccc(-c2nc(CSCC(=O)NC3CC3)c(-c3ccccc3)o2)cc1	> 79 µM (inactive)
CNC(=O)CCc1nc(-c2ccc(C(C)(C)C)cc2)no1	66.8 µM (inactive)
CCOc1ccc(-c2nc(CSCC(=O)O)c(C)o2)cc1	0.04 µM
